Here are results for twelve compounds from paper PMC7508885 (SLAS discovery : advancing life sciences R & D, 2020).

In data set [1] the target is T1, P. aeruginosa TyrRS-S (Pseudomonas aeruginosa, UniProt Q9HWP3). Kind of data set: ATP:PPi exchange reaction. It counts as biochemical. To be noted: other substrate (Tyr or ATP) held at 2 mM; enzyme 0.4 μM.
The target of data set [2] is T2, P. aeruginosa TyrRS-Z (Pseudomonas aeruginosa, UniProt Q9I5Q3). The data set is described as follows: ATP:PPi exchange reaction. The format is biochemical. To be noted: other substrate (Tyr or ATP) held at 2 mM; enzyme 0.4 μM.
In data set [3] the test system is human embryonic kidney 293 cells (HEK293). Kind of data set: In vitro cytotoxicity test. The format is cell-based. To be noted: 25-400 μg/mL, 24 h, triplicate.
The target of data set [4] is T1, P. aeruginosa TyrRS-S. Kind of data set: Binding mode assay. To be noted: for shift in the IC50 with increasing ATP concentration (competition with ATP): ATP 25-1000 μM, Tyr held constant; for shift in the IC50 with increasing ATP concentration (competition with ATP) / shift in the IC50 with increasing Tyr concentration (competition with Tyr): TyrRS-S 0.05 μM; for shift in the IC50 with increasing Tyr concentration (competition with Tyr): Tyr 25-300 μM, ATP held at 2.5 mM. It counts as biochemical.

Data set [5] concerns the target T1, P. aeruginosa TyrRS-S. The data set is described as follows: SPA-based tRNA aminoacylation assay. It counts as biochemical.
Data set [6] concerns Haemophilus influenzae (ATCC 49766). Kind of data set: Broth microdilution MIC testing. The format is cell-based. The conditions noted are these: Gram-negative respiratory pathogen H. influenzae. Summed up: (§1)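 Broth microdilution MIC testing following CLSI guideline M7-A7, run against a 10-strain bacterial panel that included E. coli and P. aeruginosa efflux-pump mutants and a hypersensitive P. aeruginosa strain.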
(In general: Broth dilution looks for growth in wells or tubes with falling amounts of substance.)

In data set [7] the test system is Moraxella catarrhalis (ATCC 25238). Kind of data set: Broth microdilution MIC testing. To be noted: Gram-negative M. catarrhalis. The format is cell-based. Summed up:
as §1

Data set [8] deals with T2, P. aeruginosa TyrRS-Z. The data set is described as follows: SPA-based tRNA aminoacylation assay. The format is biochemical.
Data set [9] deals with NIH-3T3 cell line. To be noted: quantitative high-throughput screening; ref PubChem CID 53183345; cited from earlier work.
For data set [10], the system named is HEK-293 cell line. The conditions noted are these: quantitative high-throughput screening; ref PubChem CID 53183345; cited from earlier work.
The subject of data set [11] is S. aureus TyrRS. The conditions noted are these: cited from earlier work.
Data set [12] relates to TyrRS. The conditions noted are these: cited from earlier work.
Data set [13] concerns LysRS. To be noted: cited from earlier work.
Data set [14] has as its system eukaryotic LysRS. The conditions noted are these: cited from earlier work.

T1 sequence (Q9HWP3 whole entry): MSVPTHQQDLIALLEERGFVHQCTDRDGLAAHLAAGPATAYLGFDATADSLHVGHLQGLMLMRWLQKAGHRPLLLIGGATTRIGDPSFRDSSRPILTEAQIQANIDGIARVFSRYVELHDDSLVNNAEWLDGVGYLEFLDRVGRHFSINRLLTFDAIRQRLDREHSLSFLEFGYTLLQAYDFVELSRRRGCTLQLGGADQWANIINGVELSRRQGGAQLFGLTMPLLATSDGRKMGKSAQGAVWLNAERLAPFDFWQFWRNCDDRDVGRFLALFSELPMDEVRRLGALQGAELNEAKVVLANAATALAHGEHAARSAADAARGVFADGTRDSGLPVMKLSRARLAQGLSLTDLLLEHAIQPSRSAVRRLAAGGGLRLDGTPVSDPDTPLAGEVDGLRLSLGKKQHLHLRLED
T2 sequence (Q9I5Q3 whole entry): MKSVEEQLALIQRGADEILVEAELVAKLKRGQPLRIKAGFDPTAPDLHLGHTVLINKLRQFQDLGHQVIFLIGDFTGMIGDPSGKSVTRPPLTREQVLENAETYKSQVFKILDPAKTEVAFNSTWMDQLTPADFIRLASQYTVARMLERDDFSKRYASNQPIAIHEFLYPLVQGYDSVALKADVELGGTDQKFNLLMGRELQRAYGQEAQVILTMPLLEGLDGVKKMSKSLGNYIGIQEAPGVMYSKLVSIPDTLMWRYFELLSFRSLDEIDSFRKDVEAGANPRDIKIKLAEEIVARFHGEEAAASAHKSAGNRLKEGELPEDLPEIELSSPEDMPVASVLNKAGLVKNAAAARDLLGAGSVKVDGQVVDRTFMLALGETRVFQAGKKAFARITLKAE

Take `Nc1ncnc2c1ncn2[C@@H]1O[C@H](COP(=O)(O)OP(=O)(O)OP(=O)(O)O)[C@@H](O)[C@H]1O` [ATP]: the “kcat^obs for interaction with TyrRS-S” value in [1] worked out at 1.0 s⁻¹. The “kcat^obs for interaction with TyrRS-Z” value in [2] turned out to be 3.8 s⁻¹.
As usually defined, the IC50 is the concentration that gives 50% inhibition. Low values mean inhibition by little substance, high ones a need for much substance. `O=C1Nc2ccccc2Oc2cc(N3CCc4ccccc4C3)c(S(=O)(=O)N3CCCCC3)cc21` [BCD37H06, 3-(3,4-dihydroisoquinolin-2(1H)-yl)-2-(piperidin-1-ylsulfonyl) dibenzo[b,f][1,4]oxazepin-11(10H)-one]: the “toxicity to human cell cultures” value in [3] is listed as “failed to exhibit toxic effects at any concentrations tested”. In [4], the “shift in the IC50 with increasing ATP concentration (competition with ATP)” value is given as “no shift in the IC50” and the “shift in the IC50 with increasing Tyr concentration (competition with Tyr)” value is “no shift in the IC50”. In [5], this compound came in with an IC50 of 24 µM. For the same compound, in [6], the “effectiveness against cultures (MIC testing)” value is “effective”. The “inhibition of cultures (MIC testing)” value in data set [7] is “inhibited”.
A word on the Ki: it is a dissociation constant, usually derived from enzyme kinetics or from competition with a known ligand. With `CC(=O)N1CCc2cc(Br)c(S(=O)(=O)NCCN3CCCCC3C)cc21` (stereo not shown) [BCD38C11, 1-acetyl-5-bromo-N-[2-(2-methylpiperidin-1-yl)ethyl]indoline-6-sulfonamide], the “toxicity to human cell cultures” value in data set [3] is listed as “failed to exhibit toxic effects at any concentrations tested”. In addition, in [4], the Ki was determined as 5.28 µM, the “shift in the IC50 with increasing ATP concentration (competition with ATP)” value is “increased with increasing ATP concentrations” and the “shift in the IC50 with increasing Tyr concentration (competition with Tyr)” value is reported as “no change in the IC50 values”. In data set [5], the IC50 is 71 µM. The compound further registered an IC50 in data set [8] of 241 µM. Moreover, the “inhibition of cultures (MIC testing)” value in data set [7] is “inhibited”.
As for `Cc1ccc(N2CN(CC(=O)Nc3cccc(Cl)c3)S(=O)(=O)c3cccnc32)cc1` [BCD49D09, N1-(3-chlorophenyl)-2-[4-(4-methylphenyl)-1,1-dioxo-3,4-dihydro-1λ6-pyrido[2,3-e][1,2,4]thiadiazin-2(1H)-yl] acetamide], the “toxicity to human cell cultures” value in [3] is recorded as “failed to exhibit toxic effects at any concentrations tested”. In addition, in [4], the “shift in the IC50 with increasing ATP concentration (competition with ATP)” value is “increased with increasing ATP concentrations” and the “shift in the IC50 with increasing Tyr concentration (competition with Tyr)” value is recorded as “no change in the IC50 values”. Besides, the “inhibition of cultures (MIC testing)” value in [7] is “inhibited”.
With `O=C(c1ccccc1)N1CCCn2cc(-c3ccc4c(c3)OCO4)nc21` [BCD54B04, [2-(1,3-benzodioxol-5-yl)-6,7-dihydroimidazo[1,2-a]pyrimidin-8(5H)-yl](phenyl) methanone], in [3], the “toxicity to human cell cultures” value is reported as “failed to exhibit toxic effects at any concentrations tested”. Also, in data set [4], the “shift in the IC50 with increasing ATP concentration (competition with ATP)” value is “no shift in the IC50” and the “shift in the IC50 with increasing Tyr concentration (competition with Tyr)” value is recorded as “no shift in the IC50”. The compound further had an IC50 in [5] of 50 µM. Further, the “toxicity in NIH-3T3 cell line” value in data set [9] is “nontoxic”. Also, the “effectiveness against cultures (MIC testing)” value in data set [6] is recorded as “effective”. Moreover, the “inhibition of cultures (MIC testing)” value in data set [7] is “inhibited”. The “toxicity in HEK-293 cell line” value in data set [10] is recorded as “nontoxic”.
Take `N[C@@H](Cc1ccc(O)cc1)C(=O)NC(C(=O)O)[C@H]1[C@H](O)[C@]2(O)CO[C@@H]([C@@H]2O)N1O` (stereo partly shown) [SB-219383]: the “IC50 against S. aureus TyrRS” value in data set [11] is reported as “low nanomolar range”.
`COc1ccc(-c2cc(=O)c3c(O)cc(O)cc3o2)cc1` [acacetin]: the “effect on TyrRS” value in data set [12] is “inhibitory effects”.
Consider `C=CC1=C(C)/C(=C/c2[nH]c(Cc3[nH]c(/C=C4\NC(=O)C(C)=C4C=C)c(C)c3CCC(=O)O)c(CCC(=O)O)c2C)NC1=O` [bilirubin], for which, in data set [13], the “inhibition of LysRS” value is recorded as “specific inhibitor of ATP binding”.
As for `O=c1cc(-c2ccccc2)oc2cc(O)cc(O)c12` [chrysin], the “effect on TyrRS” value in data set [12] is given as “inhibitory effects”.
As to `C[C@H]1CCC[C@H](C[C@H]2Cc3cc(O)cc(O)c3C(=O)O2)O1` [cladosporin], the “inhibition of eukaryotic LysRS” value in data set [14] was “potent ATP competitive inhibitor”.
In the case of `O=C(O[C@@H]1Cc2c(O)cc(O)cc2O[C@@H]1c1cc(O)c(O)c(O)c1)c1cc(O)c(O)c(O)c1` [epigallocatechin, gallate], in data set [12], the “effect on TyrRS” value is reported as “inhibitory effects”.
Take `COc1ccc(-c2oc3cc(O)cc(O)c3c(=O)c2O)cc1` [kaempferide]: in data set [12], the “effect on TyrRS” value is reported as “inhibitory effects”.
